What is called pIC50 is the negative decadic logarithm of the IC50, by convention in mol/L.

Here are results for 28 compounds from ChEMBL document CHEMBL3217426, “Synthesis and in vitro biological evaluation of pyrazole group-containing analogues for PDE10A” (Medchemcomm, 2013).

Each structure is given as a SMILES string. pIC50: −log10 of the molar value.

Experiment [1] has as its target cAMP and cAMP-inhibited cGMP 3',5'-cyclic phosphodiesterase 10A (Homo sapiens, UniProt Q9Y233). Kind of experiment: Inhibition of human recombinant PDE10A catalytic domain assessed reduction in [3H]cAMP hydrolysis preincubated with enzyme for 5 mins prior to substrate addition measured after 20 mins by scintillation proximity assay. Summed up:
(§1)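 [3H]cAMP (40 nCi/mL, 1/3 Km) was added, then 20 min on ice (~30% turnover). Stopped with yttrium silicate SPA beads, settled 1.5 h at room temperature, CPM counted. IC50 from one-site competitive nonlinear fit, at least two independent runs.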
(In general: Scintillation proximity formats need no separation of bound from free tracer.)

For experiment [2], the target named is 3',5'-cyclic-AMP phosphodiesterase 4B (Homo sapiens, UniProt Q07343). Description: Inhibition of human recombinant PDE4B assessed reduction in [3H]cAMP hydrolysis preincubated with enzyme for 5 mins prior to substrate addition measured after 20 mins by scintillation proximity assay. Summed up:
as §1

Experiment [3] deals with 3',5'-cyclic-AMP phosphodiesterase 4A (Homo sapiens, UniProt P27815). Kind of experiment: Inhibition of human recombinant PDE4A assessed reduction in [3H]cAMP hydrolysis preincubated with enzyme for 5 mins prior to substrate addition measured after 20 mins by scintillation proximity assay. The essentials:
as §1

Experiment [4] addresses cGMP-inhibited 3',5'-cyclic phosphodiesterase 3B (Homo sapiens, UniProt Q13370). Kind of experiment: Inhibition of human recombinant PDE3B assessed reduction in [3H]cAMP hydrolysis preincubated with enzyme for 5 mins prior to substrate addition measured after 20 mins by scintillation proximity assay. Summed up:
as §1

The target of experiment [5] is cGMP-inhibited 3',5'-cyclic phosphodiesterase 3A (Homo sapiens, UniProt Q14432). Description: Inhibition of human recombinant PDE3A assessed reduction in [3H]cAMP hydrolysis preincubated with enzyme for 5 mins prior to substrate addition measured after 20 mins by scintillation proximity assay. Summed up: as §1
Chain of cGMP-inhibited 3',5'-cyclic phosphodiesterase 3A (Q14432 whole entry): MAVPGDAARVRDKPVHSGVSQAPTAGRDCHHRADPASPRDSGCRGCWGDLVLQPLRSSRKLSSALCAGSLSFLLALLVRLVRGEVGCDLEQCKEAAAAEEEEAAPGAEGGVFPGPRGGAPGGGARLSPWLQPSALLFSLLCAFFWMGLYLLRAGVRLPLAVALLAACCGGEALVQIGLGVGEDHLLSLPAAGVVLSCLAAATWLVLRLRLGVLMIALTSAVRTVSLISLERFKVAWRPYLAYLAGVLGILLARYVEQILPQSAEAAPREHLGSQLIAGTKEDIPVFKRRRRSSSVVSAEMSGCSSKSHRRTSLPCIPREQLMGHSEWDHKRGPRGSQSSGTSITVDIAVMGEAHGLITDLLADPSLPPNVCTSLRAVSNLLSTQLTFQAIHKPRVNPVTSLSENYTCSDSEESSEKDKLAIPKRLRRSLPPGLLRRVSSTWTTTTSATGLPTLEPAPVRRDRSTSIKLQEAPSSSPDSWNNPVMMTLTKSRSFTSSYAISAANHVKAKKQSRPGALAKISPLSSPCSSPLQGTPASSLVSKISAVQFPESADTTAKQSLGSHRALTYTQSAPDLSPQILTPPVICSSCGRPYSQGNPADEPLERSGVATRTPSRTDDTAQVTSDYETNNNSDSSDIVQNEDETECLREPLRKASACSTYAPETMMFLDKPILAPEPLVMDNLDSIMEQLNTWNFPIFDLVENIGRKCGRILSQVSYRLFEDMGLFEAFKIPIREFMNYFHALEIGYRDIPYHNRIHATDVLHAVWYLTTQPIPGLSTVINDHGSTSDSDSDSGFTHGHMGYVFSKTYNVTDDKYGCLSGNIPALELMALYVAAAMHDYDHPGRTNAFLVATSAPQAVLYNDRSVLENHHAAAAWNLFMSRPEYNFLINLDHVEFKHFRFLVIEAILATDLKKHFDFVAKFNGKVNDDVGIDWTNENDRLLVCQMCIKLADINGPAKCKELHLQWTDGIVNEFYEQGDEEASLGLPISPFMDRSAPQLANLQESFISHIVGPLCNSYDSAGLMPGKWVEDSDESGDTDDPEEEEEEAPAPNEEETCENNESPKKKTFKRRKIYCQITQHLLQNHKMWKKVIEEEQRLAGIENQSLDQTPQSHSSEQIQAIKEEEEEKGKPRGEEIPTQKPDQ

Chain of 3',5'-cyclic-AMP phosphodiesterase 4B (Q07343 whole entry): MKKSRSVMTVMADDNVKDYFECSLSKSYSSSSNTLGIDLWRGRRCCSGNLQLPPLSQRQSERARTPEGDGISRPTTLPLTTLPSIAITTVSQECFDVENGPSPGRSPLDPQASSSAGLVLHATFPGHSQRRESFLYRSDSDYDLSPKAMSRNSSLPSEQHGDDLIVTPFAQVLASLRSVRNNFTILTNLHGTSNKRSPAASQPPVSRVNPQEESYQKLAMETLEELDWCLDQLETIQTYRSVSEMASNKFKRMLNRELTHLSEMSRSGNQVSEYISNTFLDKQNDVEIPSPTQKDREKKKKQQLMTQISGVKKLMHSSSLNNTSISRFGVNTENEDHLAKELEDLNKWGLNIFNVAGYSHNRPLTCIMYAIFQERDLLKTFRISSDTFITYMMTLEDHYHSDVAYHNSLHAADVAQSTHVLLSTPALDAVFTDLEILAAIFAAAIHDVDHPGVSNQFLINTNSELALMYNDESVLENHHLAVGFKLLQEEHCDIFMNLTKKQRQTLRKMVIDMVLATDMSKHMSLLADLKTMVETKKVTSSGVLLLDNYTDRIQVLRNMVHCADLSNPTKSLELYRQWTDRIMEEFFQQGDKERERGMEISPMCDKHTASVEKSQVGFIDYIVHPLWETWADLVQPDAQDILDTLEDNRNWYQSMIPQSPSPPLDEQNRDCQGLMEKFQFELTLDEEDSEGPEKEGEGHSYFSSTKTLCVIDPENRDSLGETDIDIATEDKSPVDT
Chain of cAMP and cAMP-inhibited cGMP 3',5'-cyclic phosphodiesterase 10A (Q9Y233 whole entry, the tested form may be a part): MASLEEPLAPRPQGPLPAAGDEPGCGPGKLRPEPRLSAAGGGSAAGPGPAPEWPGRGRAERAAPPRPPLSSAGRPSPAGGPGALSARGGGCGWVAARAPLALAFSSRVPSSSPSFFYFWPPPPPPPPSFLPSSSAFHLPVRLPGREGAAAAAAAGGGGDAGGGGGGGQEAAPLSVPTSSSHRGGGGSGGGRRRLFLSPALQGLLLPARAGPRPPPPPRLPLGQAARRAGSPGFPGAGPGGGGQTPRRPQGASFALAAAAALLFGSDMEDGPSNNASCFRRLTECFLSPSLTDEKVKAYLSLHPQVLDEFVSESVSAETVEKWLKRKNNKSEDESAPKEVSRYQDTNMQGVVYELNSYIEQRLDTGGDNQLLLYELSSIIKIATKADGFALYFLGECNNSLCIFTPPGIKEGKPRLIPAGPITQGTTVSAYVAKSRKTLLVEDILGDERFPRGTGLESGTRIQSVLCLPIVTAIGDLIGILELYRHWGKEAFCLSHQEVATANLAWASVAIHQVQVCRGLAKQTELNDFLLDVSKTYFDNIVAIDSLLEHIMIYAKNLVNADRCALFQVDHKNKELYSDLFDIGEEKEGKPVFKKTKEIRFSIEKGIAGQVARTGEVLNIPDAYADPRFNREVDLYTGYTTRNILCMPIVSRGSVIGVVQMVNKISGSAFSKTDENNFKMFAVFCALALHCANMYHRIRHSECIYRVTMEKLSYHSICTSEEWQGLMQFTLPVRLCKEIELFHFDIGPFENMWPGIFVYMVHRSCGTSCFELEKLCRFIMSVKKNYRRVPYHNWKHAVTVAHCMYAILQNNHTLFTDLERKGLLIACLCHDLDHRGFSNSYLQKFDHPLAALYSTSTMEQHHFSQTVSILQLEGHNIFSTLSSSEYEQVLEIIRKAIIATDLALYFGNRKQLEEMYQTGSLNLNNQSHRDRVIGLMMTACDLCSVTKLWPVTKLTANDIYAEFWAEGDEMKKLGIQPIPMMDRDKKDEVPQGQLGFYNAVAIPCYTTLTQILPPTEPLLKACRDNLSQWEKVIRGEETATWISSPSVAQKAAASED
Chain of 3',5'-cyclic-AMP phosphodiesterase 4A (P27815 whole entry): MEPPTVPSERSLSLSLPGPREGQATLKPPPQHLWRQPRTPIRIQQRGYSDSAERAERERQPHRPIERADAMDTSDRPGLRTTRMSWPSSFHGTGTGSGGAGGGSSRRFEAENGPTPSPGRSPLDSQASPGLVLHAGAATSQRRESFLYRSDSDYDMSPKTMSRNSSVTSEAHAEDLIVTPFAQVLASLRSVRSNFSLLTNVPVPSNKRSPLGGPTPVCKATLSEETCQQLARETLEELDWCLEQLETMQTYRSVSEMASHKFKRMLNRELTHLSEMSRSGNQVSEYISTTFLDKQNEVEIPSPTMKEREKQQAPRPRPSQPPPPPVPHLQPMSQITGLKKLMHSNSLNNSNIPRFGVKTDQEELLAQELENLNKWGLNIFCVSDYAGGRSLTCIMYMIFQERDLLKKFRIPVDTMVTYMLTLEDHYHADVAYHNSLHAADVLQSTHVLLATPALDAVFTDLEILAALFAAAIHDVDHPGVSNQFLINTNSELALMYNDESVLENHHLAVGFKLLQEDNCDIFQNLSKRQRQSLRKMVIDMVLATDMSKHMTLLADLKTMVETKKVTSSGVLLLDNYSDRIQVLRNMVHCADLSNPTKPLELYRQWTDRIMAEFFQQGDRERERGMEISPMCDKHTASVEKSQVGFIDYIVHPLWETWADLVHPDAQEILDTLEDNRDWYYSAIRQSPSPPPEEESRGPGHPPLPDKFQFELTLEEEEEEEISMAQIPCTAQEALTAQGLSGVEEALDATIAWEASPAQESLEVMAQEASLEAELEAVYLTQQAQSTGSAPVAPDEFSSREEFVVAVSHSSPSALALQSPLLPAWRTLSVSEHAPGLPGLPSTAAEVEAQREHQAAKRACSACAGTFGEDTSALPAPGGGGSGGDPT
Chain of cGMP-inhibited 3',5'-cyclic phosphodiesterase 3B (Q13370 whole entry): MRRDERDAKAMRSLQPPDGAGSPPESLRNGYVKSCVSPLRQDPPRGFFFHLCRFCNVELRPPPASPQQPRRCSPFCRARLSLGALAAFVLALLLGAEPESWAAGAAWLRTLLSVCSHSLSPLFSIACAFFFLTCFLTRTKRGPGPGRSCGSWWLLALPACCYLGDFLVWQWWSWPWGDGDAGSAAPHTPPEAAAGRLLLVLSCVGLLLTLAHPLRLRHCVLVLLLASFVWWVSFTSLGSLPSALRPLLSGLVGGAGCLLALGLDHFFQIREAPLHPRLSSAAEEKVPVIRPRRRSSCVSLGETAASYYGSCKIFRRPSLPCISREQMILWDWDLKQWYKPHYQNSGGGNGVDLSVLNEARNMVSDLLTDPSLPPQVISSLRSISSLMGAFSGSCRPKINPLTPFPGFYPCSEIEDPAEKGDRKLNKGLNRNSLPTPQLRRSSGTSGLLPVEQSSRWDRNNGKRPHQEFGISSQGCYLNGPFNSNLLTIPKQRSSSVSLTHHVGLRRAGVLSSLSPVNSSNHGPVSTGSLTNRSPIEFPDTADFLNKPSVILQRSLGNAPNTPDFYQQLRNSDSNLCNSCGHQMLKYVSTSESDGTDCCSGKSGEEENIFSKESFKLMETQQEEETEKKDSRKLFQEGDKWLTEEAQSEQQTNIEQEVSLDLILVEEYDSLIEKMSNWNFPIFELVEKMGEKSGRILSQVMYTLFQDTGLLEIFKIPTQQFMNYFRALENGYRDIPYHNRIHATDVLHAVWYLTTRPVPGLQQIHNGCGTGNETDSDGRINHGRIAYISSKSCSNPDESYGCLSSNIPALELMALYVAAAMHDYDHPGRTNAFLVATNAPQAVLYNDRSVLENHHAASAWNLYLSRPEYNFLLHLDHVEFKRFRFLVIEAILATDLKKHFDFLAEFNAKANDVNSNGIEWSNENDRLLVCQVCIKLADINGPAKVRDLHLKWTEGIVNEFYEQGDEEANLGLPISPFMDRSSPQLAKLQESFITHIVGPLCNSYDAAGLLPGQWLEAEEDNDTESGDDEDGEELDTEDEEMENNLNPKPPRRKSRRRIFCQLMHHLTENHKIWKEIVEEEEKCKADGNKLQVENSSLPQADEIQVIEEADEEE

For `COc1ccc2ccc(COc3ccc(-c4nn(C)cc4-c4ccncc4)cc3)nc2c1`, in experiment [1], the pIC50 is 7.34.

As for `COc1cccc2ccc(COc3ccc(-c4nn(C)cc4-c4ccncc4)cc3)nc12`, in experiment [1], the pIC50 was 7.38.

Regarding `COc1cc(CNc2ccc(-c3nn(C)cc3-c3ccncc3)cc2)nc2ccccc12`, in experiment [1], the pIC50 was 4.86.

For the compound `COc1ccc2nc(COc3ccc(-c4nn(C)cc4-c4ccncc4)cc3)ccc2c1`, the pIC50 in experiment [2] was 5.59; in experiment [3], 5.47; in experiment [4] it was 5.01; in experiment [5], 4.11; in experiment [1], 8.74.

In the case of `COc1cccc2ccc(CSc3ccc(-c4c(-c5ccncc5)cnn4C)cc3)nc12`, the pIC50 in experiment [1] is 5.52.

On to `COc1cccc2ccc(COc3ccc(-c4c(-c5ccncc5)cnn4C)cc3)nc12`, for which the pIC50 in experiment [1] was 6.70.

For `COc1ccc2ccc(CNc3ccc(-c4c(-c5ccncc5)cnn4C)cc3)nc2c1`, in experiment [1], the pIC50 was 5.29.

Regarding `COc1cc(COc2ccc(-c3c(-c4ccncc4)cnn3C)cc2)nc2ccccc12`, the negative logarithm of the IC50 (pIC50) is 5.30 in experiment [2]; 5.38 in experiment [3]; 5.32 in experiment [4]; 4.54 in experiment [5]; 9.44 in experiment [1].

On to `COc1ccc2nc(CNc3ccc(-c4c(-c5ccncc5)cnn4C)cc3)ccc2c1`, for which, in experiment [1], the pIC50 is 5.37.

Regarding `COc1cccc2nc(COc3ccc(-c4c(-c5ccncc5)cnn4C)cc3)ccc12`, the pIC50 in experiment [1] was 7.09.

Take `COc1cccc2nc(COc3ccc(-c4nn(C)cc4-c4ccncc4)cc3)ccc12`: the pIC50 in experiment [1] was 7.22.

Regarding `COc1ccc2ccc(COc3ccc(-c4c(-c5ccncc5)cnn4C)cc3)nc2c1`, the pIC50 in experiment [1] was 7.02.

As for `COc1ccc2ccc(CSc3ccc(-c4nn(C)cc4-c4ccncc4)cc3)nc2c1`, the pIC50 in experiment [1] was 6.40.

Turning to `COc1cccc2ccc(CSc3ccc(-c4nn(C)cc4-c4ccncc4)cc3)nc12`, the pIC50 in experiment [1] was 6.20.

On to `COc1ccc2ccc(CSc3ccc(-c4c(-c5ccncc5)cnn4C)cc3)nc2c1`, for which the pIC50 in experiment [1] was 6.20.

Consider `COc1cc(CSc2ccc(-c3nn(C)cc3-c3ccncc3)cc2)nc2ccccc12`, for which, in experiment [1], the pIC50 was 6.77.

`COc1cc(COc2ccc(-c3nn(C)cc3-c3ccncc3)cc2)nc2ccccc12`: the pIC50 in experiment [2] is 5.75; in experiment [3], 5.59; in experiment [4], 5.41; in experiment [5] it was 4.56; in experiment [1], 9.55.

Consider `COc1ccc2ccc(CNc3ccc(-c4nn(C)cc4-c4ccncc4)cc3)nc2c1`, for which the pIC50 in experiment [1] is 5.13.

For the compound `COc1cc(CSc2ccc(-c3c(-c4ccncc4)cnn3C)cc2)nc2ccccc12`, the pIC50 in experiment [1] was 5.73.

Turning to `COc1cc2ccccc2nc1COc1ccc(-c2c(-c3ccncc3)cnn2C)cc1`, the pIC50 in experiment [2] was 4.50; in experiment [3] it was 3.70; in experiment [4] it was 4.77; in experiment [5], 4.73; in experiment [1], 9.62.

On to `COc1ccc2nc(COc3ccc(-c4c(-c5ccncc5)cnn4C)cc3)ccc2c1`, for which the pIC50 in experiment [2] is 5.15; in experiment [3] it was 5.25; in experiment [4], 5.52; in experiment [5], 5.82; in experiment [1], 8.75.

With `COc1cc(CNc2ccc(-c3c(-c4ccncc4)cnn3C)cc2)nc2ccccc12`, the pIC50 in experiment [1] was 6.19.

For the compound `COc1ccc2nc(CNc3ccc(-c4nn(C)cc4-c4ccncc4)cc3)ccc2c1`, the pIC50 in experiment [1] is 5.12.

Turning to `COc1cc2ccccc2nc1COc1ccc(-c2nn(C)cc2-c2ccncc2)cc1`, the negative-log IC50 (pIC50) in experiment [2] was 5.46; in experiment [3], 5.41; in experiment [4] it was 4.08; in experiment [5] it was 3.91; in experiment [1] it was 9.40.

Regarding `COc1ccc2nc(CSc3ccc(-c4nn(C)cc4-c4ccncc4)cc3)ccc2c1`, in experiment [1], the pIC50 is 6.38.

As for `COc1cccc2ccc(CNc3ccc(-c4nn(C)cc4-c4ccncc4)cc3)nc12`, the pIC50 in experiment [1] is 4.96.

Take `COc1ccc2nc(CSc3ccc(-c4c(-c5ccncc5)cnn4C)cc3)ccc2c1`: the pIC50 in experiment [1] was 6.21.

As for `COc1cccc2ccc(CNc3ccc(-c4c(-c5ccncc5)cnn4C)cc3)nc12`, the pIC50 in experiment [1] was 5.34.
